Here are results for four compounds from article PMC9827987 (Chemmedchem, 2022).

The target of test [1] is PfDHFR-WT (Plasmodium falciparum, UniProt P13922, N108S/R59C). The experiment in a line: DHFR enzyme inhibition assay, wild type. Format: biochemical.
The target of test [2] is PfDHFR-QM (Plasmodium falciparum, UniProt P13922, I164L/N51I). The experiment in a line: DHFR enzyme inhibition assay, quadruple mutant. The test is classed as biochemical.
Test [3] concerns P. falciparum TM4/8.2 (wild type PfDHFR). The experiment in a line: In vitro antimalarial activity, 3H-hypoxanthine incorporation, TM4/8.2. The test is classed as cell-based. The settings on record: Plasmodium falciparum, read-out: IC50 PfTM4/8.2.
Test [4] concerns P. falciparum V1/S (QM PfDHFR). The experiment in a line: In vitro antimalarial activity, 3H-hypoxanthine incorporation, V1S. The test is classed as cell-based. The settings on record: Plasmodium falciparum, read-out: IC50 PfV1S. In a few lines:
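P. falciparum V1/S (quadruple-mutant PfDHFR, chloroquine-resistant) grown in human erythrocytes at 37 °C under 3% CO2. Medium was RPMI 1640 with 25 mM HEPES, 0.2% NaHCO3, 40 µg/mL gentamicin and 8% human serum. Activity was measured by ³H-hypoxanthine incorporation.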

Test [5] deals with KB cells. The experiment in a line: Cytotoxicity, sulforhodamine B staining, KB. The test is classed as cell-based. The settings on record: Homo sapiens, read-out: IC50 KB.
In test [6] the target is T1, HsDHFR (Homo sapiens, UniProt P00374).
T1 sequence (P00374 1-187): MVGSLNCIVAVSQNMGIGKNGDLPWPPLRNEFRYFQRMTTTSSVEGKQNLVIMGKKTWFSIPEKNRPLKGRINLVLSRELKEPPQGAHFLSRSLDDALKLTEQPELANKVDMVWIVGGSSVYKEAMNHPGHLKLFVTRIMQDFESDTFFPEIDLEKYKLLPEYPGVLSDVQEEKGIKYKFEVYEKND
The experiment in a line: biochemical.

Some results are limits rather than exact numbers.

For `Nc1nc(N)c(CNCCc2ccccc2F)c(C2CCCCC2)n1` [7 r, 6‐Cyclohexyl‐5‐{[(2‐fluorophenethyl)amino]methyl}pyrimidine‐2,4‐diamine], the Ki in test [1] was 0.061 ± 0.0015 µM; in test [2], 0.083 ± 0.001 µM; in test [6], above 500 µM. Also, the IC50 was 4.1 ± 0.7 µM in test [3], 16 ± 2 µM in test [4] and 48 ± 14 µM in test [5].
`Nc1nc(N)c(CNCCc2cccc(F)c2)c(C2CCCCC2)n1` [7 s, 6‐Cyclohexyl‐5‐{[(3‐fluorophenethyl)amino]methyl}pyrimidine‐2,4‐diamine]: the Ki is 0.076 ± 0.005 µM in test [1], 0.074 ± 0.002 µM in test [2] and above 500 µM in test [6]. Moreover, the IC50 in test [3] was 3 ± 0.4 µM; in test [4], 11 ± 2 µM; in test [5], 62 ± 3 µM.
With `Nc1nc(N)c(CNCCc2cccc(Cl)c2)c(C2CCCCC2)n1` [7 v, 6‐Cyclohexyl‐5‐{[(3‐chlorophenethyl)amino]methyl}pyrimidine‐2,4‐diamine], the Ki in test [1] is 0.025 ± 0.001 µM; in test [2] it was 0.036 ± 0.004 µM; in test [6] it was above 250 µM. The figures for the IC50 in test [3], in test [4] and in test [5] were 3.1 ± 0.4 µM, 4 ± 0.2 µM and 23 ± 0.2 µM, respectively.
On to `Nc1nc(N)c(CNCCc2ccc(Cl)cc2Cl)c(C2CCCCC2)n1` [7 x, 6‐Cyclohexyl‐5‐{[(2,4‐dichlorophenethyl)amino]methyl}pyrimidine‐2,4‐diamine], for which the values for the Ki in test [1], in test [2] and in test [6] were 0.007 ± 0.0003 µM, 0.123 ± 0.008 µM and above 250 µM, respectively. Moreover, the IC50 amounted to 2.5 ± 0.4 µM in test [3], 4.9 ± 0.3 µM in test [4] and 62 ± 3 µM in test [5].
